Assay results pooled from the literature.
Compare with care: the assays were run in different laboratories.
Target: Dual specificity testis-specific protein kinase 1 (TESK1, Homo sapiens, UniProt Q15569)

C[C@@H](c1ccc(-n2cnc3c(N)ncnc32)cc1)N1CCc2nn(C)c(Cc3ccccc3)c2C1=O — remaining binding (binding; competition with immobilised ligand; 0.1 µM): 87%
COc1ccnn2ncc(-c3ccnc(N(C)C)n3)c12 — remaining binding (binding; 1 µM): 100%
NS(=O)(=O)c1cc(NC(=O)Cc2ccccc2)ccc1Oc1cccc(Cl)c1 — remaining binding (cell-free assay; competition with immobilised ligand; 1 µM): 100%
O=C(NCC1CCOCC1)c1n[nH]cc1NC(=O)c1c(F)cccc1F — remaining binding (binding; competition with immobilised ligand; 1 µM): 100%
COc1cnc(Nc2cccc(S(N)(=O)=O)c2)nc1N1CCN(c2ccccc2)C(=O)C1 — remaining binding (binding; competition with immobilised ligand; 1 µM): 96%
CN(C)CC#Cc1ccc(OCCCc2sc(N3CCc4cccc(C(=O)Nc5nc6ccccc6s5)c4C3)nc2C(=O)O)c(F)c1 — remaining binding (cell-free assay; competition with immobilised ligand; 1 µM): 100%
O=C(c1ccc(Nc2ncc(Cl)c(-c3cc4ccccc4s3)n2)cc1)N1CCC(N2CCCC2)CC1 — remaining binding (binding; competition with immobilised ligand; 1 µM): 81%
F[C@@H]1CCN(c2nccc(-c3cnn4ncccc34)n2)C1 — remaining binding (binding; 1 µM): 67%
Cc1cc(NC(=O)c2cccc(S(F)(F)(F)(F)F)c2)cc(-n2ccn3nc(-c4cccnc4)cc23)c1 — remaining binding (cell-free assay; competition with immobilised ligand; 1 µM): 91.7%
CN(C)c1ncc(F)c(-c2cnn3ncccc23)n1 — remaining binding (binding; 1 µM): 100%
Nc1cnc(N2CCc3cc(S(=O)(=O)Nc4c(F)cc(Cl)cc4F)cc(N4CCCC4=O)c32)nc1 — remaining binding (cell-free assay; competition with immobilised ligand; 1 µM): 100%
c1cncc(-c2cccc(Nc3nccc(NC4CCCCC4)n3)c2)c1 — remaining binding (binding; competition with immobilised ligand; 10 µM): 77%
O=C(NCCCN1CCOCC1)c1ccc(Nc2nccc(-c3cc4ccccc4s3)n2)cc1 — remaining binding (binding; competition with immobilised ligand; 1 µM): 77%
CN(CCCC(F)(F)F)c1nccc(-c2cnn3ncccc23)n1 — remaining binding (binding; 1 µM): 67%
CCS(=O)(=O)c1cc2cc(C[C@@](O)(CC(C)(C)c3ccc(F)cc3C(N)=O)C(F)(F)F)[nH]c2cn1 — remaining binding (cell-free assay; competition with immobilised ligand; 1 µM): 77%
C[C@@H]1CCN(c2nccc(-c3cnn4ncccc34)n2)C1 — remaining binding (binding; 1 µM): 91%
O=C(NCCCN1CCOCC1)c1ccc(Nc2ncc(Cl)c(-c3ccc(Cl)s3)n2)cc1 — remaining binding (binding; competition with immobilised ligand; 1 µM): 100%
O=C(N[C@H]1CCCCC/C=C\C2C[C@@]2(C(=O)O)NC(=O)[C@@H]2C[C@@H](Oc3ccncc3)CN2C1=O)OC1CCCC1 (stereo partly drawn) — remaining binding (binding; competition with immobilised ligand; 1 µM): 97%
COc1cnc(Nc2cccc(S(N)(=O)=O)c2)nc1N1CCN(c2ccccc2)CC1 — remaining binding (binding; competition with immobilised ligand; 1 µM): 100%
Nc1ncc2c(n1)-c1c([nH]c3ccc(C#CC4CC4)cc13)CCCC2 — remaining binding (binding; competition with immobilised ligand; 1 µM): 100%
N[C@H]1CCN(c2nccc(-c3cnn4ncccc34)n2)C1 — remaining binding (binding; 1 µM): 86%
